pIC50: −log10 of the molar value.
Legend:
Rattus norvegicus [1] = species: Rattus norvegicus; assay: Reducing systolic blood pressure in spontaneously hypertensive rats.; type: functional; conditions: Artery
Procedure, shortened: (§1)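 Conscious SHR trained 2 weeks, warmed at 31 ± 1 °C for 2 h; tail plethysmography SBP, mean of five readings; only rats above 170 mmHg used. After 24 h fasting, 20 mg/kg by gavage in 20% PEG-400/0.5% methylcellulose (10 mL/kg); SBP change read 1 h post-dose, n = 12.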

Oryctolagus cuniculus [2] = species: Oryctolagus cuniculus; assay: Relative potency evaluated (relative potency = IC50 of compound / IC50 of nifedipine) in rabbit; type: functional
Oryctolagus cuniculus [3] = species: Oryctolagus cuniculus; assay: Blockade of calcium-evoked contractions evaluated in depolarized rabbit aortic strips; type: functional; conditions: Aorta
Procedure, shortened: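 Male New Zealand rabbit thoracic aorta, helicoidal strips, 2.5 g preload, Krebs–bicarbonate, 37 °C, 95% O2/5% CO2, pH 7.4. After 1 h equilibration, depolarized with 35 mM K+; 1.5 mM Ca2+ added 10 min later, repeated until reproducible. Compound at increasing concentrations from 20 min before and during Ca2+ addition; responses normalized to initial tension; IC50 by Finney method.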

Oryctolagus cuniculus [4] = species: Oryctolagus cuniculus; assay: Recovery of the initial contraction of rabbit aortic strips, blocked at 10e-7 M concentration.; conditions: Aorta
[5] = molecular target: T1, Voltage-dependent L-type calcium channel subunit alpha-1C (Oryctolagus cuniculus, UniProt P15381); assay: Selectivity index was measured as the IC50 needed to depress the heart beat divided by IC50 needed to block [Ca2+] contractions in rabbit aortic strips; type: functional, tissue-based, Aorta
Rattus norvegicus [6] = assay: Systolic blood pressure after administration of a single oral dose (20 mg/kg) in spontaneously hypertensive rats.; type: functional; procedure, shortened: as §1
Rattus norvegicus [7] = species: Rattus norvegicus; assay: Compound evaluated for reducing diastolic blood pressure in spontaneously hypertensive rats.; type: functional; conditions: Artery
Procedure, shortened: (§2)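 Anesthetized (pentobarbitone 70 mg/kg ip) Okamoto SHR, 290 ± 30 g; carotid pressure, femoral vein dosing. Cumulative increasing iv bolus doses of 1, 3, 6, 10, 20, 30 µg/kg in PEG-400 (0.1 mL/kg), each recorded 15 min; ED25 for lowering SBP and DBP and duration of hypotensive action estimated.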

Rattus norvegicus [8] = species: Rattus norvegicus; assay: Duration of action in spontaneously hypertensive rats.; type: functional; procedure, shortened: as §2
Oryctolagus cuniculus [9] = species: Oryctolagus cuniculus; assay: Inhibition of electrically stimulated rabbit left atria contraction.; type: functional
Procedure, shortened: (§3)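 Rabbit left atria electrically driven (1 Hz, 10 ms, twice threshold voltage), equilibrated 1–1.5 h. Compounds added cumulatively (10^-10–10^-6 M), diluted from DMSO stocks into Krebs–Henseleit, final DMSO <0.1%. Isometric force recorded; IC50 from contractile force relative to initial control values, with 95% confidence limits.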

Oryctolagus cuniculus [10] = species: Oryctolagus cuniculus; assay: Inhibition of electrically stimulated rabbit left atria contraction; type: functional; procedure, shortened: as §3
[11] = molecular target: T1, Voltage-dependent L-type calcium channel subunit alpha-1C; assay: Blockade of calcium-evoked contractions in depolarized aortic strips; type: functional, tissue-based, Aorta
Oryctolagus cuniculus [12] = species: Oryctolagus cuniculus; assay: Relative potency was evaluated. (relative potency = IC50 of compound / IC50 of nifedipine); type: functional
Oryctolagus cuniculus [13] = species: Oryctolagus cuniculus; assay: Maximum contractile force in rabbit aorta strips; type: functional
Procedure, shortened: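 Rabbit aortic strips, after equilibration in Ca2+-free Krebs, switched to buffer with 10 mM K+. Repeated 1.5 mM Ca2+ pulses until reproducible. Increasing compound concentrations each given 10 min before a further 1.5 mM Ca2+ pulse. Maximum contractile force (mg) taken as vasoconstrictor effect; data as mean ± SEM at 10^-6 M.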

Rattus norvegicus [14] = assay: Systolic blood pressure after administration of a single oral dose (20 mg/kg) in spontaneously hypertensive rats; type: functional; procedure, shortened: as §1
[15] = molecular target: T1, Voltage-dependent L-type calcium channel subunit alpha-1C; conditions: rabbit, Aorta

T1 sequence (P15381 whole entry): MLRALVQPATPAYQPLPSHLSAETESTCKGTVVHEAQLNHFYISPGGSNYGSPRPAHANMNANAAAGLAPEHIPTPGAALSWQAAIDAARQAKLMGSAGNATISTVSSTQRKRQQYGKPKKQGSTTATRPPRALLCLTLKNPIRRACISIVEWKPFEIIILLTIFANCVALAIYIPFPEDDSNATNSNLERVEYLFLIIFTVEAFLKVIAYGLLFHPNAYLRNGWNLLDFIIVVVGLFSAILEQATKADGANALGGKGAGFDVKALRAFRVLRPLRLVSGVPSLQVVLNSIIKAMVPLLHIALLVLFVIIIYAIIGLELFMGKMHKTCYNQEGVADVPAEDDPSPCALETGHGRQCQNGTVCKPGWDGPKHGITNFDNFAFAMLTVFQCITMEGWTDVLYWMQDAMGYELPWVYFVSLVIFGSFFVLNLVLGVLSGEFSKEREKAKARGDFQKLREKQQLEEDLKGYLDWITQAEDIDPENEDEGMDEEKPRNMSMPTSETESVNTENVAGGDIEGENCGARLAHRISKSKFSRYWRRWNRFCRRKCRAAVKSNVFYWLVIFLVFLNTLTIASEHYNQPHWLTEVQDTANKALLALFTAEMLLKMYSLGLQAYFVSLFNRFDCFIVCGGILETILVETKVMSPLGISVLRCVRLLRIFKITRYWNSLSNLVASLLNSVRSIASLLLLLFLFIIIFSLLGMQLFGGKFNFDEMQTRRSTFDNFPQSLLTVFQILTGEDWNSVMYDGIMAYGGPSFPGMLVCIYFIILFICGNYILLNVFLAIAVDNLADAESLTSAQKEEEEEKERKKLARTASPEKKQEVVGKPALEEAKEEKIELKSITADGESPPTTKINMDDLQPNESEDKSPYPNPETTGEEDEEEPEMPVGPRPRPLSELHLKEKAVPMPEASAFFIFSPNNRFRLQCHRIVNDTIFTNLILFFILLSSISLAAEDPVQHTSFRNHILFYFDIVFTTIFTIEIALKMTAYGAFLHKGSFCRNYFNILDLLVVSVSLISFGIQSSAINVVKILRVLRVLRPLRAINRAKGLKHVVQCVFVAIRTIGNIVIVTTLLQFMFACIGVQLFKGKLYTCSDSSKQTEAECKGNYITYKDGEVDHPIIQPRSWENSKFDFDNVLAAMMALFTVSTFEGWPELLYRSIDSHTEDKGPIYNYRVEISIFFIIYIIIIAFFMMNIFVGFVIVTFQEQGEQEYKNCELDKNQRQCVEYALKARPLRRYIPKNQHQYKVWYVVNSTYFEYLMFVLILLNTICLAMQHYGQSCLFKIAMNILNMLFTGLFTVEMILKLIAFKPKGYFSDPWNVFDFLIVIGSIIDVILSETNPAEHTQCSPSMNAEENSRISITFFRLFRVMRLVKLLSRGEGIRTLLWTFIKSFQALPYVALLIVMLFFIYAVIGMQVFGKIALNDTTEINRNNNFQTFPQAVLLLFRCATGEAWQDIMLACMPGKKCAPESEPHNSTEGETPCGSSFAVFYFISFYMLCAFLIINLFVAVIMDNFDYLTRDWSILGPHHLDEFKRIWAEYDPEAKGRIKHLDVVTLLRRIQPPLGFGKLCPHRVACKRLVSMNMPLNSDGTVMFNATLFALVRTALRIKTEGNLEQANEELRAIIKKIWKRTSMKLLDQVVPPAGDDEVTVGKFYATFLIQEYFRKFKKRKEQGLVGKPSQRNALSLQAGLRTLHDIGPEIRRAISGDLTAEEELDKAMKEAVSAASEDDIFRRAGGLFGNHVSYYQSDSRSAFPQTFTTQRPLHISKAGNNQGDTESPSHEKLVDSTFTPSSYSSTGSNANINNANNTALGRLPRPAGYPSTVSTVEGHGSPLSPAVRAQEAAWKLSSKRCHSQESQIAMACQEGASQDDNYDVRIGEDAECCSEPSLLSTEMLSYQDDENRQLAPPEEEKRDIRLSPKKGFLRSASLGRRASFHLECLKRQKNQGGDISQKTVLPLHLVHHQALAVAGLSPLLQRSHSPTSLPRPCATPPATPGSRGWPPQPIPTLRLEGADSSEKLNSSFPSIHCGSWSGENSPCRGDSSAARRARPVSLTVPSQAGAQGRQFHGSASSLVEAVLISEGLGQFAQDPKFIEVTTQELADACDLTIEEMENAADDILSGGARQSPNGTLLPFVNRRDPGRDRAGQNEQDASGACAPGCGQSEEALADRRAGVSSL

CC1=NC(C)=C(C(=O)OCCN2C(=O)c3ccccc3S2(=O)=O)C(c2ccccc2C(F)(F)F)/C1=C(\O)OC(C)C (centres undefined)
ED25 (Rattus norvegicus [1]): 0.009 mg/kg | Relative potency (Oryctolagus cuniculus [2]): 2.5 | pIC50 (Oryctolagus cuniculus [3]): 9.00 | Recovery (Oryctolagus cuniculus [4]): 0.5% | Selectivity index [5]: 103 | SBP change (Rattus norvegicus [6]): 37% | ED25 (Rattus norvegicus [7]): 0.008 mg/kg | Duration (Rattus norvegicus [8]): >15 min | pIC50 (Oryctolagus cuniculus [9]): 6.99

CCO/C(O)=C1\C(C)=NC(C)=C(C(=O)OCCN2C(=O)c3ccccc3S2(=O)=O)C1c1ccccc1C(F)(F)F (centres undefined)
pIC50 (Oryctolagus cuniculus [10]): 7.13 | Relative potency (Oryctolagus cuniculus [2]): 5.8 | pIC50 (Oryctolagus cuniculus [3]): 9.30 | Recovery (Oryctolagus cuniculus [4]): 14.5% | Selectivity index [5]: 152

COCCO/C(O)=C1\C(C)=NC(C)=C(C(=O)OCN2C(=O)c3ccccc3S2(=O)=O)C1c1cccc(Cl)c1Cl (centres undefined)
pIC50 [11]: 8.54 | Relative potency (Oryctolagus cuniculus [12]): 1

CC1=NC(C)=C(C(=O)OCCN2C(=O)c3ccccc3S2(=O)=O)C(c2ccccc2[N+](=O)[O-])/C1=C(\O)OCC1CCCCO1 (centres undefined)
pIC50 (Oryctolagus cuniculus [3]): < 6.00 | Max contractile force (Oryctolagus cuniculus [13]): 990 mg

CC1=NC(C)=C(C(=O)OCCN2C(=O)c3ccccc3S2(=O)=O)C(c2cccc([N+](=O)[O-])c2)/C1=C(\O)OCC1CCCO1 (centres undefined)
Relative potency (Oryctolagus cuniculus [2]): <0.1 | pIC50 (Oryctolagus cuniculus [3]): 6.97 | Max contractile force (Oryctolagus cuniculus [13]): 570 mg

CC1=NC(C)=C(C(=O)OCCN2C(=O)c3ccccc3S2(=O)=O)C(c2ccccc2Cl)/C1=C(\O)OCC1CCCCO1 (centres undefined)
Relative potency (Oryctolagus cuniculus [2]): <0.1 | pIC50 (Oryctolagus cuniculus [3]): 6.46 | Max contractile force (Oryctolagus cuniculus [13]): 510 mg

CO/C(O)=C1\C(C)=NC(C)=C(C(=O)OCN2C(=O)c3ccccc3S2(=O)=O)C1c1ccccc1[N+](=O)[O-] (centres undefined)
pIC50 [11]: 7.51 | Relative potency (Oryctolagus cuniculus [12]): 0.1

CC1=NC(C)=C(C(=O)OCCN2C(=O)c3ccccc3S2(=O)=O)C(c2cccc([N+](=O)[O-])c2)/C1=C(\O)OC(C)(C)C (centres undefined)
pIC50 (Oryctolagus cuniculus [10]): 6.94 | Relative potency (Oryctolagus cuniculus [2]): 1.8 | pIC50 (Oryctolagus cuniculus [3]): 8.80 | Recovery (Oryctolagus cuniculus [4]): 0% | Selectivity index [5]: 72 | SBP change (Rattus norvegicus [6]): 25%

CO/C(O)=C1\C(C)=NC(C)=C(C(=O)OCCCN2C(=O)c3ccccc3S2(=O)=O)C1c1cccc(Cl)c1Cl (centres undefined)
pIC50 (Oryctolagus cuniculus [10]): 6.28 | ED25 (Rattus norvegicus [1]): 0.012 mg/kg | Relative potency (Oryctolagus cuniculus [2]): 3.6 | pIC50 (Oryctolagus cuniculus [3]): 9.10 | Recovery (Oryctolagus cuniculus [4]): 0% | SBP change (Rattus norvegicus [14]): 35% | Selectivity index [5]: 686 | ED25 (Rattus norvegicus [7]): 0.01 mg/kg | Duration (Rattus norvegicus [8]): >15 min

CC1=NC(C)=C(C(=O)OCN2C(=O)c3ccccc3S2(=O)=O)C(c2cccc([N+](=O)[O-])c2)/C1=C(\O)OC(C)(C)C (centres undefined)
pIC50 [11]: 8.11 | Relative potency (Oryctolagus cuniculus [12]): 0.4

CO/C(O)=C1\C(C)=NC(C)=C(C(=O)OCN2C(=O)c3ccccc3S2(=O)=O)C1c1cccc([N+](=O)[O-])c1 (centres undefined)
pIC50 [11]: 7.82 | Relative potency (Oryctolagus cuniculus [12]): 0.2

CCO/C(O)=C1\C(C)=NC(C)=C(C(=O)OCN2C(=O)c3ccccc3S2(=O)=O)C1c1cccc([N+](=O)[O-])c1 (centres undefined)
pIC50 [11]: 8.48 | Relative potency (Oryctolagus cuniculus [12]): 0.1

CC1=NC(C)=C(C(=O)OCN2C(=O)c3ccccc3S2(=O)=O)C(c2ccccc2[N+](=O)[O-])/C1=C(\O)OCC1CCCCO1 (centres undefined)
pIC50 [11]: 7.60 | Relative potency (Oryctolagus cuniculus [12]): 0.1

CCCO/C(O)=C1\C(C)=NC(C)=C(C(=O)OCN2C(=O)c3ccccc3S2(=O)=O)C1c1cccc([N+](=O)[O-])c1 (centres undefined)
pIC50 [11]: 7.19 | Relative potency (Oryctolagus cuniculus [12]): <0.1

CC1=NC(C)=C(C(=O)OCN2C(=O)c3ccccc3S2(=O)=O)C(c2cccc([N+](=O)[O-])c2)/C1=C(\O)OCC1CCCO1 (centres undefined)
Recovery (Oryctolagus cuniculus [4]): 27.2% | pIC50 [11]: 7.60 | Relative potency (Oryctolagus cuniculus [12]): 0.1 | T1/2 [15]: 9.6 min

CC1=NC(C)=C(C(=O)OCCCN2C(=O)c3ccccc3S2(=O)=O)C(c2ccccc2C(F)(F)F)/C1=C(\O)OCC1CCCCO1 (centres undefined)
pIC50 (Oryctolagus cuniculus [10]): 6.77 | Relative potency (Oryctolagus cuniculus [2]): 2.1 | pIC50 (Oryctolagus cuniculus [3]): 8.85 | Recovery (Oryctolagus cuniculus [4]): 5% | Selectivity index [5]: 121

CO/C(O)=C1\C(C)=NC(C)=C(C(=O)OCCN2C(=O)c3ccccc3S2(=O)=O)C1c1ccccc1Cl (centres undefined)
pIC50 (Oryctolagus cuniculus [3]): < 6.00 | Max contractile force (Oryctolagus cuniculus [13]): 610 mg

CCO/C(O)=C1\C(C)=NC(C)=C(C(=O)OCCCN2C(=O)c3ccccc3S2(=O)=O)C1c1cccc(Cl)c1Cl (centres undefined)
ED25 (Rattus norvegicus [1]): 0.015 mg/kg | Relative potency (Oryctolagus cuniculus [2]): 1.6 | pIC50 (Oryctolagus cuniculus [3]): 8.74 | Recovery (Oryctolagus cuniculus [4]): 0% | SBP change (Rattus norvegicus [14]): 36% | Selectivity index [5]: 200 | ED25 (Rattus norvegicus [7]): 0.012 mg/kg | Duration (Rattus norvegicus [8]): 2 min | pIC50 (Oryctolagus cuniculus [9]): 6.45

CO/C(O)=C1\C(C)=NC(C)=C(C(=O)OCCN2C(=O)c3ccccc3S2(=O)=O)C1c1ccccc1C(F)(F)F (centres undefined)
pIC50 (Oryctolagus cuniculus [3]): < 6.00 | Max contractile force (Oryctolagus cuniculus [13]): 420 mg

CC1=NC(C)=C(C(=O)OCN2C(=O)c3ccccc3S2(=O)=O)C(c2ccccc2C(F)(F)F)/C1=C(\O)OCC1CCCCO1 (centres undefined)
pIC50 [11]: 8.44 | Relative potency (Oryctolagus cuniculus [12]): 0.8

CC1=NC(C)=C(C(=O)OCN2C(=O)c3ccccc3S2(=O)=O)C(c2ccccc2[N+](=O)[O-])/C1=C(\O)OCC1CCCO1 (centres undefined)
Recovery (Oryctolagus cuniculus [4]): 44.5% | pIC50 [11]: 7.42 | Relative potency (Oryctolagus cuniculus [12]): 0.1 | T1/2 [15]: 8.7 min | pIC50 (Oryctolagus cuniculus [9]): 6.54

CC1=NC(C)=C(C(=O)OCCCN2C(=O)c3ccccc3S2(=O)=O)C(c2cccc(Cl)c2Cl)/C1=C(\O)OC(C)C (centres undefined)
Relative potency (Oryctolagus cuniculus [2]): 1.4 | pIC50 (Oryctolagus cuniculus [3]): 8.68 | Recovery (Oryctolagus cuniculus [4]): 0% | SBP change (Rattus norvegicus [14]): 11% | Selectivity index [5]: 75 | pIC50 (Oryctolagus cuniculus [9]): 6.81

CC1=NC(C)=C(C(=O)OCCN2C(=O)c3ccccc3S2(=O)=O)C(c2cccc([N+](=O)[O-])c2)/C1=C(\O)OC(C)C (centres undefined)
Relative potency (Oryctolagus cuniculus [2]): 9.7 | pIC50 (Oryctolagus cuniculus [3]): 9.52 | Recovery (Oryctolagus cuniculus [4]): 0% | Selectivity index [5]: 137 | SBP change (Rattus norvegicus [6]): 20% | pIC50 (Oryctolagus cuniculus [9]): 7.43

CC1=NC(C)=C(C(=O)OCCN2C(=O)c3ccccc3S2(=O)=O)C(c2cccc(Cl)c2Cl)/C1=C(\O)OC(C)C (centres undefined)
Relative potency (Oryctolagus cuniculus [2]): 10 | pIC50 (Oryctolagus cuniculus [3]): 9.52 | Recovery (Oryctolagus cuniculus [4]): 0% | SBP change (Rattus norvegicus [14]): 8% | Selectivity index [5]: 2744 | pIC50 (Oryctolagus cuniculus [9]): 6.16

CC1=NC(C)=C(C(=O)OCCCN2C(=O)c3ccccc3S2(=O)=O)C(c2ccccc2[N+](=O)[O-])/C1=C(\O)OC(C)C (centres undefined)
pIC50 (Oryctolagus cuniculus [10]): 7.73 | Relative potency (Oryctolagus cuniculus [2]): 2.4 | pIC50 (Oryctolagus cuniculus [3]): 8.92 | Recovery (Oryctolagus cuniculus [4]): 0.2% | Selectivity index [5]: 15

CC1=NC(C)=C(C(=O)OCCN2C(=O)c3ccccc3S2(=O)=O)C(c2cccc(Cl)c2Cl)/C1=C(\O)OC(C)(C)C (centres undefined)
ED25 (Rattus norvegicus [1]): 0.014 mg/kg | Relative potency (Oryctolagus cuniculus [2]): 1.3 | pIC50 (Oryctolagus cuniculus [3]): 8.64 | Recovery (Oryctolagus cuniculus [4]): 0% | SBP change (Rattus norvegicus [14]): 36% | Selectivity index [5]: 122 | ED25 (Rattus norvegicus [7]): 0.011 mg/kg | Duration (Rattus norvegicus [8]): >15 min | pIC50 (Oryctolagus cuniculus [9]): 6.55

CC1=NC(C)=C(C(=O)OCN2C(=O)c3ccccc3S2(=O)=O)C(c2ccccc2[N+](=O)[O-])/C1=C(\O)OC(C)C (centres undefined)
pIC50 [11]: 8.85 | Relative potency (Oryctolagus cuniculus [12]): 2.1
